Published values from different studies.
Target: Carbonic anhydrase 2 (CA2, Homo sapiens, UniProt P00918)
Observed: enzyme activity
Action: inhibitor

NS(=O)(=O)c1nnc(NC(=O)CCC2CCCCO2)s1 (stereo not drawn)  Ki (stopped-flow): 0.84 nM
CC(C)CNC(=S)N/N=C/c1ccc(N2CCC(O)CC2)cc1  IC50 (absorbance): 695 nM
NS(=O)(=O)c1nnc(NC(=O)CCCC2CCCCC2)s1  Ki (stopped-flow): 8.8 nM
CC[C@H]1OC(=O)[C@H](C)[C@@H](O[C@H]2C[C@@](C)(OC)[C@@H](O)[C@H](C)O2)[C@H](C)[C@@H](O[C@@H]2O[C@H](C)C[C@H](N(C)C)[C@H]2O)[C@](C)(O)C[C@@H](C)CN(C)[C@H](C)[C@@H](O)[C@]1(C)O  IC50 (absorbance; pH 7.4): 13000 nM
NCCCC(=O)Nc1nnc(S(N)(=O)=O)s1  Ki (stopped-flow): 65.7 nM
NS(=O)(=O)c1ccc(Nc2nc(-c3cc4cc(Br)ccc4oc3=O)cs2)c(Br)c1  IC50 (absorbance): 5860 nM
COc1ccc(NC(=S)N/N=C/c2ccc(N3CCC(O)CC3)cc2)cc1  IC50 (absorbance): 579 nM
CC1CCCCC1CC(=O)Nc1nnc(S(N)(=O)=O)s1 (stereo not drawn)  Ki (stopped-flow): 29.2 nM
OC1CCN(c2ccc(/C=N/NC(=S)Nc3ccccc3)cc2)CC1  IC50 (absorbance): 507 nM
CN(C)CCC(c1ccccc1)c1ccccn1 (stereo not drawn)  IC50 (absorbance; pH 7.4): 22200 nM
COc1ccc2oc(=O)c(-c3csc(Nc4ccc(C(=O)O)cc4)n3)cc2c1  IC50 (absorbance): 4610 nM
CN(C/C=C/C#CC(C)(C)C)Cc1cccc2ccccc12  IC50 (absorbance; pH 7.4): 32200 nM
CC(C)(C)CCC(=O)Nc1nnc(S(N)(=O)=O)s1  Ki (stopped-flow): 10.2 nM
OC1CCN(c2ccc(/C=N/NC(=S)Nc3cccc(Cl)c3Cl)cc2)CC1  IC50 (absorbance): 267 nM
CCOC(=O)N1CCC(=C2c3ccc(Cl)cc3CCc3cccnc32)CC1  IC50 (absorbance; pH 7.4): 13100 nM
